The source of these data is ChEMBL document CHEMBL1123966, “Ring-substituted [1,2-bis(4-hydroxyphenyl)ethylenediamine]dichloroplatinum (II) complexes: compounds with a selective effect on the hormone-dependent mammary carcinoma” (1988).

For assay [1], the system named is MDA-MB-231. The assay is described as follows: Incorporation of [3H]- thymidine into hormone independent MDA-MB-231 breast cancer cells. The format is functional, cell-based. To be noted: Homo sapiens.
The species entered for assay [2] is Mus musculus. Description: Uterotrophic effect in BDF1 mouse measured as([weight of uterus (mg)/body weight (g)] *100). The format is functional. The gist of the method:
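Female BDF1 mice carrying MXT ER+ mammary carcinoma were dosed in olive oil, sc, three times a week, for 6 weeks. At the end of therapy, uterotropic effect = [uterus dry weight (mg)/body weight (g)] × 100, given as mean ± SD and as T/C % versus control. Significance was by the U test.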

A short description of assay [3]: Cell growth inhibition MXT-ER- breast cancer cells at a dose of 11.3 mg/kg. Further details: dose 11.3 mg/kg. The format is functional, organism-based. To be noted: Mus musculus, Cancer cell lines. Summed up: (§1)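 Hormone-independent MXT mammary carcinoma (ER−) in mice. Equimolar doses (2 × 10⁻⁵ M/kg) were given sc three times a week (Mon, Wed, Fri) in polyethylene glycol 400/H₂O (1:1), or in olive oil for some agents. Median tumor area was measured at the end of a 2-week therapy and expressed as T/C %.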

Assay [4] deals with Mus musculus. Description: Uterotrophic effect in BDF1 mouse at a dose of 11.3 mg/kg. The format is functional, organism-based. Further details: dose 11.3 mg/kg. Conditions: Uterus. Summed up: (§2)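 Uterus of BDF1 mice in the MXT ER+ study. Equimolar dosing at 2 × 10⁻⁵ M/kg, sc in PEG 400/H₂O 1:1 three times a week (Mon/Wed/Fri). Uterine response = [uterus dry weight (mg)/body weight (g)] × 100, determined after 6 weeks of therapy; U test.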

Assay [5] can be described thus: Cell growth inhibition MXT-ER+ breast cancer cells at a dose of 11.3 mg/kg. The class given is functional, organism-based. Further details: dose 11.3 mg/kg. Conditions: Mus musculus, Cancer cell lines. Summed up:
(§3)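 Hormone-dependent MXT mammary carcinoma (ER+) model. Equimolar doses (2 × 10⁻⁵ M/kg) were given sc three times weekly (Mon, Wed, Fri) as a solution or suspension in polyethylene glycol 400/H₂O (1:1); some agents were given in olive oil. Median tumor weight was taken at the end of 6 weeks of therapy and given as T/C %. Significance was tested by the Wilcoxon-Mann-Whitney U test.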

In assay [6] the test system is MCF7S. Description: Incorporation of [3H]- thymidine in hormone dependent MCF-7 breast cancer cells. Conditions: Homo sapiens. The format is functional, cell-based.
For assay [7], the system named is Mus musculus. The assay is described as follows: Median tumor weight of MXT (mammary carcinoma) ER+ determined at the end of 6 week therapy at a dose of 11.3 mg/kg. The class given is functional, organism-based. Further details: dose 11.3 mg/kg. The gist of the method: as §3
For assay [8], the system named is MDA-MB-231. Description: Incorporation of [3H]- thymidine in hormone independent MDA-MB-231 breast cancer cells. To be noted: Homo sapiens. The class given is functional, cell-based.
In assay [9] the test system is MCF7S. Description: Cell growth inhibition in hormone dependent MCF 7 breast cancer cells. The class given is functional, cell-based. Conditions: Homo sapiens.
The test system of assay [10] is MDA-MB-231. Description: Cell growth inhibition in hormone independent MDA-MB-231 breast cancer cells. The format is functional, cell-based. To be noted: Homo sapiens.
Assay [11] has as its system Mus musculus. Description: Median tumor weight of MXT (mammary carcinoma) ER+ determined at the end of 6 week therapy at a dose of 12.9 mg/kg. The class given is functional, organism-based. Further details: dose 12.9 mg/kg. Summed up:
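BDF1 mice with hormone-dependent MXT mammary carcinoma (ER+). Equimolar dosing at 2 × 10⁻⁵ M/kg, given sc in olive oil three times a week (Mon/Wed/Fri) for 6 weeks. Median tumor weight was taken at the end of therapy and compared with controls by the Wilcoxon–Mann–Whitney U test.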

Assay [12] is described as follows: Cell growth inhibition MXT-ER+ breast cancer cells at a dose of 12.9 mg/kg. The format is functional, organism-based. Further details: dose 12.9 mg/kg. To be noted: Mus musculus, Cancer cell lines. Summed up: as §3
Assay [13] deals with Mus musculus. Description: Uterotrophic effect in BDF1 mouse at a dose of 12.9 mg/kg. The class given is functional, organism-based. Conditions: Uterus. Further details: dose 12.9 mg/kg. Summed up:
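Uterus of BDF1 mice in the MXT ER+ study. Equimolar dosing at 2 × 10⁻⁵ M/kg, sc in olive oil three times a week (Mon/Wed/Fri). Uterine response = [uterus dry weight (mg)/body weight (g)] × 100, determined at the end of the 6-week therapy; U test.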

Assay [14] in a line: Cell growth inhibition MXT-ER- breast cancer cells at a dose of 12.9 mg/kg. The class given is functional, organism-based. Further details: dose 12.9 mg/kg. To be noted: Mus musculus, Cancer cell lines. Summed up: as §1
For assay [15], the system named is Mus musculus. The assay is described as follows: Uterotrophic effect in BDF1 mouse at a dose of 10.9 mg/kg. The format is functional, organism-based. Further details: dose 10.9 mg/kg. To be noted: Uterus. The gist of the method: as §2
Assay [16] is described as follows: Cell growth inhibition MXT-ER- breast cancer cells at a dose of 10.9 mg/kg. The class given is functional, organism-based. Further details: dose 10.9 mg/kg. To be noted: Mus musculus, Cancer cell lines. Summed up:
as §1

In assay [17] the test system is Mus musculus. The assay is described as follows: Median tumor weight of MXT (mammary carcinoma) ER+ determined at the end of 6 week therapy at a dose of 10.9 mg/kg. The class given is functional, organism-based. Further details: dose 10.9 mg/kg. Summed up: as §3
Assay [18] is described as follows: Cell growth inhibition MXT-ER+ breast cancer cells at a dose of 10.9 mg/kg. The format is functional, organism-based. Further details: dose 10.9 mg/kg. To be noted: Mus musculus, Cancer cell lines. The gist of the method:
as §3

Assay [19] is described as follows: Cell growth inhibition of MXT-ER- breast cancer cells at a dose of 13.4 mg/kg. Further details: dose 13.4 mg/kg. Conditions: Mus musculus, Cancer cell lines. The class given is functional, organism-based. The gist of the method:
as §1

Assay [20] concerns Mus musculus. The assay is described as follows: Uterotrophic effect in BDF1 mouse at a dose of 13.4 mg/kg. The format is functional, organism-based. Further details: dose 13.4 mg/kg. To be noted: Uterus. The gist of the method: as §2
Assay [21] in a line: Cell growth inhibition of MXT-ER+ breast cancer cells at a dose of 13.4 mg/kg. The class given is functional, organism-based. Further details: dose 13.4 mg/kg. Conditions: Mus musculus, Cancer cell lines. The gist of the method: as §3
Assay [22] deals with Mus musculus. Description: Median tumor weight of MXT ER+ determined at the end of 6 week therapy at a dose of 13.4 mg/kg. Further details: dose 13.4 mg/kg. The format is functional, organism-based. Summed up: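 BDF1 mice with hormone-dependent MXT mammary carcinoma (ER+). Equimolar dosing at 2 × 10⁻⁵ M/kg, given sc three times a week (Mon/Wed/Fri) for 6 weeks as a solution or suspension in PEG 400/H₂O 1:1. Median tumor weight was taken at the end of therapy; U test (Wilcoxon, Mann, Whitney).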

For meso-2-PtCl2(2-6-(CH3)2), the ED50 in the assay with MDA-MB-231 [1] was determined as 2.7 µM; in the assay with MCF7S [6], 0.9 µM; in the assay with MCF7S [9], 3.1 µM; in the assay with MDA-MB-231 [10] it was 2.7 µM. In addition, the Effect in the assay listed under Mus musculus [2] came to 86.6. Also, the T/C (in general, the result in the treated group divided by that in the control group, in per cent) amounted to 63% in assay [3]; 96% in the assay with Mus musculus [4]; 9% in assay [5]; 4% in the assay with MCF7S [6]; 28% in the assay on MDA-MB-231 [8]; 17% with MCF7S [9]. Besides, in the assay on MDA-MB-231 [10], the T/C turned out to be 34%. The substance further returned a Med tumor weight in the assay on Mus musculus [7] of 40 mg.
As for meso-3-PtCl2(2-CF3), the Med tumor weight in the assay with Mus musculus [11] was determined as 422 mg. For the same substance, the T/C was found to be 78% in [12]; 27% in the assay with MCF7S [6]; 100% in the assay with Mus musculus [13]; 36% in the assay with MDA-MB-231 [8]; 72% in assay [14]; 61% in the assay on MCF7S [9]. This substance displayed a T/C in the assay with MDA-MB-231 [10] of 46%. In the assay filed under Mus musculus [2], this substance displayed an Effect of 70.9. In addition, the ED50 stood at 2.2 µM with MCF7S [6], 3.2 µM in the assay with MDA-MB-231 [8], 5.1 µM with MCF7S [9] and 4 µM in the assay on MDA-MB-231 [10].
In the case of meso-4-PtCl2(2-F), the T/C with Mus musculus [15] turned out to be 100%; in the assay on MCF7S [6] it was 16%; in the assay with MDA-MB-231 [8], 12%; in assay [16], 60%; in assay [18], 30%; in the assay on MCF7S [9], 49%. The same substance registered a T/C with MDA-MB-231 [10] of 21%. For the same substance, the ED50 turned out to be 0.9 µM in the assay with MDA-MB-231 [1], 1.5 µM with MCF7S [6], 4.8 µM with MCF7S [9] and 1.5 µM with MDA-MB-231 [10]. In the assay listed under Mus musculus [2], this substance returned an Effect of 89.9. The Med tumor weight in the assay with Mus musculus [17] stood at 143 mg.
With meso-7-PtCl2(2-Br), the ED50 is 1.2 µM in the assay on MDA-MB-231 [1], 1.4 µM in the assay with MCF7S [6], 3.1 µM in the assay on MCF7S [9] and 4.3 µM in the assay with MDA-MB-231 [10]. The substance also displayed an Effect in the assay listed under Mus musculus [2] of 89.3. In addition, the T/C came out at 65% in assay [19]; 15% in the assay with MCF7S [6]; 13% in the assay with MDA-MB-231 [8]; 99% in the assay on Mus musculus [20]; 12% in assay [21]; 30% in the assay with MCF7S [9]. Moreover, in the assay with MDA-MB-231 [10], the T/C amounted to 43%. Moreover, the Med tumor weight with Mus musculus [22] was determined as 57 mg.
